Data taken from ChEMBL document CHEMBL1142709, “Discovery and evaluation of 2-anilino-5-aryloxazoles as a novel class of VEGFR2 kinase inhibitors” (J Med Chem, 2005).

How the values were obtained:
[1] = Inhibition of basic FGF-induced proliferation of human umbilical vein endothelial cells; format: functional, cell-based; conditions: Endothelial cell
[2] = Bioavailability of compound was determined in rats dosed at […] iv in 10% HP-alpha-cyclodextrin in 0.05 M acetic acid and 10 mg/kg po in 0.5% HPMCw/0.1% Tween 80 (n=3); format: ADME, organism-based; conditions: rat, in vivo
[3] = Half life in rats dosed at […] iv in 10% HP-alpha-cyclodextrin in 0.05 M acetic acid and 10 mg/kg po in 0.5% HPMCw/0.1% Tween 80 (n=3); format: ADME, organism-based; conditions: rat, in vivo
[4] = Distribution at steady state was determined in dogs dosed at […] and 1 mg/kg po in 0.5% HPMC w/0.1%Tween 80 (n=2); format: ADME, organism-based, Canis lupus familiaris; conditions: dog, in vivo, iv, read-out: Vdss
[5] = Half life in dogs dosed at 1 mg/kg iv in 40% […] and 1 mg/kg po in 0.5% HPMC w/0.1%Tween 80 (n=2); format: ADME, organism-based, Canis lupus familiaris; conditions: dog, in vivo
Method in brief: (§1)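 Male beagle dogs (n = 2). IV 1 mg/kg in 40% SBE-β-cyclodextrin and oral gavage 1 mg/kg in 0.5% HPMC/0.1% Tween 80, dose volume 0.5 mL/kg. Plasma precipitated with four volumes of acetonitrile and analysed by HPLC/MS. Parameters are averages of two dogs.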

[6] = Bioavailability of compound was determined in dogs dosed at 1 mg/kg iv in 40% […] and 1 mg/kg po in 0.5% HPMC w/0.1%Tween 80 (n=2); format: ADME, organism-based, Canis lupus familiaris; conditions: dog, in vivo; method in brief: as §1
[7] = Distribution at steady state was determined in rats dosed at […] iv in 10% HP-alpha-cyclodextrin in 0.05 M acetic acid and 10 mg/kg po in 0.5% HPMCw/0.1% Tween 80 (n=3); format: ADME, organism-based; conditions: rat, in vivo, read-out: Vdss
[8] = Time at which peak plasma concentration is attained in mice following oral administration of an aqueous solution of the bis-mesylate salt of the compound; format: ADME, organism-based; conditions: mouse
Method in brief: (§2)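 Male CD mice (n = 2) given the bis-mesylate salt as an aqueous solution at 100 mg/kg by oral gavage, dose volume 10 mL/kg. Plasma taken from blood kept on wet ice, stored at -20 °C, protein-precipitated with four volumes of acetonitrile and analysed by HPLC/MS.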

[9] = Peak plasma concentration in mice following oral administration of an aqueous solution of the bis-mesylate salt of the compound; format: ADME, organism-based; set-up: route oral; conditions: mouse; method in brief: as §2
HT-29 = assay: In vitro inhibition of human colon tumor HT-29 cell proliferation; format: functional, cell-based
[10] = Area under concentration time curve in mice following oral administration of an aqueous solution of the bis-mesylate salt of the compound; format: ADME; conditions: mouse, in vivo; method in brief: as §2

CCS(=O)(=O)c1ccc(OC)c(Nc2ncc(-c3cccc(-c4ccccc4Cl)c3)o2)c1
IC50 [1]: 1.1 µM

CCS(=O)(=O)c1ccc(OC)c(Nc2ncc(-c3cccc(-c4ccccn4)c3)o2)c1.CS(=O)(=O)O
bioavailability [2]: 11% | half-life [3]: 1.6 h | Vd [4]: 3.74 L/kg | half-life [5]: 3.5 h | bioavailability [6]: 7% | Vd [7]: 1.03 L/kg

CCS(=O)(=O)c1ccc(OC)c(Nc2ncc(-c3cccc(-c4ccccn4)c3)o2)c1
Tmax [8]: 4 h | Cmax [9]: 35 µM | IC50 [1]: 5.8 µM | IC50 (HT-29): 4.5 µM | AUC [10]: 102 µg·h/mL

c1ccc(Nc2ncc(-c3ccccc3)o2)cc1 [GW549390X]
IC50 [1]: 24 µM

COc1cc2/c(=N/c3ccc(Br)cc3F)nc[nH]c2cc1OCC1CCN(C)CC1 [VANDETANIB]
IC50 [1]: 1.2 µM

Clc1ccc(Nc2nnc(Cc3ccncc3)c3ccccc23)cc1 [VATALANIB]
IC50 [1]: 25 µM
